Laboratory results as given in ChEMBL document CHEMBL1134817, “Mixed kappa agonists and mu agonists/antagonists as potential pharmacotherapeutics for cocaine abuse: synthesis and opioid receptor binding affinity of N-substituted derivatives of morphinan” (Bioorg Med Chem Lett, 2001).

Tests used:
[1] = target: T1, Kappa-type opioid receptor (Cavia porcellus, UniProt P41144); test: Binding affinity towards guinea pig Opioid receptor kappa 1 using radioligand [3H]U-69593
How it was run: (§1)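 Competitive displacement binding on guinea pig brain membranes. Each receptor was labelled with its own tritiated radioligand: [³H]DAMGO (μ agonist) for μ, [³H]naltrindole (δ antagonist) for δ, and [³H]U69593 (κ agonist) for κ. The method follows an earlier protocol.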

Mu-type opioid receptor = Mu-type opioid receptor (Cavia porcellus, UniProt P97266); test: Binding affinity towards Opioid receptor mu 1 in guinea pig brain membranes using [3H]DAMGO as radioligand; format: cell membranes, Membrane; how it was run: as §1
[2] = target: Opioid receptors; delta & kappa (Homo sapiens) (UniProt P41145+P41143); test: Selectivity ratio of kappa opioid receptor to that of delta opioid receptor in guinea pig brain membranes; format: cell membranes; details: Cavia porcellus; target entry is the homologue from another species
[3] = target: Opioid receptors; mu & kappa (Homo sapiens) (UniProt P41145+P35372); test: Selectivity ratio of kappa opioid receptor to that of mu opioid receptor in guinea pig brain membranes; format: cell membranes; details: Cavia porcellus; target entry is the homologue from another species
[4] = target: T1, Kappa-type opioid receptor; test: Binding affinity towards Opioid receptor kappa 1 in guinea pig brain membranes using [3H]U-69593 as radioligand; format: cell membranes, Membrane; how it was run: as §1
[5] = Binding affinity towards Opioid receptor delta 1 in guinea pig brain membranes using [3H]naltrindole as radioligand

Opioid receptors; mu & kappa (Homo sapiens), sequence (P35372 whole entry, looked up): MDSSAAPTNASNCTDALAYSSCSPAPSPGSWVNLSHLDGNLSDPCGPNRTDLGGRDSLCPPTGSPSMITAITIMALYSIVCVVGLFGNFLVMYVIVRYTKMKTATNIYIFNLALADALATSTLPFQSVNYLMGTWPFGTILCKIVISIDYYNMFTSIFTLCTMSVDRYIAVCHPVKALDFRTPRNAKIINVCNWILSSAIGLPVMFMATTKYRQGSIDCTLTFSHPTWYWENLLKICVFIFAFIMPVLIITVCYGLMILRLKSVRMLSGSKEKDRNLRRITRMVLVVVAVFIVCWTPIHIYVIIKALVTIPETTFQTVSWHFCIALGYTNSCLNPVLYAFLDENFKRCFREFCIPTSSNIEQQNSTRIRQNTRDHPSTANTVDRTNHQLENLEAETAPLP
Opioid receptors; mu & kappa (Homo sapiens), sequence (P41145 whole entry, looked up): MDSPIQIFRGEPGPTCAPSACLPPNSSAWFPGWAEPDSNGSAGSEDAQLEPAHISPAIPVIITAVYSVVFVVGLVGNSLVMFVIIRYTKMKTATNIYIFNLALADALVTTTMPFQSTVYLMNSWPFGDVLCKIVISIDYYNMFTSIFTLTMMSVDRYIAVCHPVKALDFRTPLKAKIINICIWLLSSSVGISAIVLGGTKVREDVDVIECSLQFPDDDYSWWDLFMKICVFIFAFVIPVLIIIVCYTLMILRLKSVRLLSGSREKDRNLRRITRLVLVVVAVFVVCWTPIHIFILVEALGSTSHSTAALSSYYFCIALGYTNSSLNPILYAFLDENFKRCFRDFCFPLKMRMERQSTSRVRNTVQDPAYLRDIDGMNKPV
Opioid receptors; delta & kappa (Homo sapiens), sequence (P41143 whole entry, looked up): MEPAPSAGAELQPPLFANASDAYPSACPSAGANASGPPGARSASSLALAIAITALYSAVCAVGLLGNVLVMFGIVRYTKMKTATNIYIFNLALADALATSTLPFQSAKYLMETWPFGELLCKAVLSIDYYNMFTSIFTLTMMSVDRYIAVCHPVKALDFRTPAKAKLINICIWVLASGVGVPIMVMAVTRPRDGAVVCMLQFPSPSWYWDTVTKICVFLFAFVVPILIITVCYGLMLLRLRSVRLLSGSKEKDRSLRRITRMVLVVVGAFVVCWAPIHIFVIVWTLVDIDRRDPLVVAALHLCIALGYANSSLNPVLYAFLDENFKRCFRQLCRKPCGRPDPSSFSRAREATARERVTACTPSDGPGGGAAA
Opioid receptors; delta & kappa (Homo sapiens), sequence (P41145 whole entry, looked up): as the sequence (P41145 whole entry, looked up) above
Mu-type opioid receptor, sequence (P97266 whole entry): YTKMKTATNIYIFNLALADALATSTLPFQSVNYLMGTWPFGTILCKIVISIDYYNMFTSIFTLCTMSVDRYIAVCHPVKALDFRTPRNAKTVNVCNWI
T1 sequence (P41144 whole entry): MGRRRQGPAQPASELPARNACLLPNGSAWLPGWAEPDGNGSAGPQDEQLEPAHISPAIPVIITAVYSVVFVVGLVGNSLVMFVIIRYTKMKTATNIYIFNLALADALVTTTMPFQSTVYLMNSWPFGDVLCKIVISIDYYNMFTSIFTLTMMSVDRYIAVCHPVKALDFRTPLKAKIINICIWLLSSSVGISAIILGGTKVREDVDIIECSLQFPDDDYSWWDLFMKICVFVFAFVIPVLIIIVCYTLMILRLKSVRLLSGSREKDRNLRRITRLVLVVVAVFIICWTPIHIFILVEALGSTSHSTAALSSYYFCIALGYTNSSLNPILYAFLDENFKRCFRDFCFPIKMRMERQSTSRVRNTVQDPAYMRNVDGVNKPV

| SMILES | Ki [1] [nM] | Ki (Mu-type opioid receptor) [nM] | Selectivity [2] | Selectivity [3] | Ki [4] [nM] | Ki [5] [nM] |
| --- | --- | --- | --- | --- | --- | --- |
| Oc1ccc2c(c1)C[C@@H]1[C@@H]3CCCCC23CCN1Cc1cccs1 | 0.32 | 1.5 | 160 | 5 |  |  |
| C=CCN1CC[C@]23CCCC[C@H]2[C@H]1Cc1cc(O)ccc13 | 0.16 | 0.34 | 26 | 2 |  |  |
| Oc1ccc2c(c1)C[C@@H]1[C@@H]3CCCC[C@]23CCN1CC=CI | 0.65 | 0.42 | 51 | 0.6 |  |  |
| Oc1ccc2c(c1)C[C@@H]1[C@@H]3CCCCC23CCN1CC1CCCC1 |  | 0.96 | 33 | 5 | 0.21 |  |
| Oc1ccc2c(c1)C[C@@H]1[C@@H]3CCCC[C@]23CCN1CCOc1ccccc1 | 15 | 0.92 | 2 | 0.06 |  |  |
| Oc1ccc2c(c1)C[C@@H]1[C@@H]3CCCC[C@]23CCN1Cc1ccco1 | 0.13 | 0.54 | 65 | 4 |  |  |
| CC(C)CN1CC[C@]23CCCC[C@H]2[C@H]1Cc1cc(O)ccc13 |  | 0.54 | 35 | 3 | 0.16 |  |
| O=C(CCN1CC[C@]23CCCC[C@H]2[C@H]1Cc1cc(O)ccc13)c1cccs1 | 4.5 | 0.27 | 2 | 0.06 |  |  |
| N#CCCN1CC[C@]23CCCC[C@H]2[C@H]1Cc1cc(O)ccc13 | 0.23 | 0.33 | 11 | 1.4 |  |  |
| Oc1ccc2c(c1)C[C@@H]1[C@@H]3CCCC[C@]23CCN1CCC(F)(F)F | 1.3 | 2.3 | 21 | 2 |  |  |
| O=C(CCN1CC[C@]23CCCC[C@H]2[C@H]1Cc1cc(O)ccc13)c1ccccc1 | 9.9 | 0.43 | 2 | 0.04 |  |  |
| Oc1ccc2c(c1)C[C@@H]1[C@@H]3CCCCC23CCN1CC1CCCCC1 |  | 18 | 46 | 12 | 1.5 |  |
| Oc1ccc2c(c1)C[C@@H]1[C@@H]3CCCC[C@]23CCN1CCc1ccccc1 | 1.3 | 0.12 | 2 | 0.092 |  |  |
| N#CCCCN1CC[C@]23CCCC[C@H]2[C@H]1Cc1cc(O)ccc13 | 0.38 | 0.16 | 8 | 0.42 |  |  |
| Oc1ccc2c(c1)C[C@@H]1[C@@H]3CCCC[C@]23CCN1Cc1ccccc1 | 1.9 | 20 | 220 | 11 |  |  |
| Oc1ccc2c(c1)C[C@@H]1[C@@H]3CCCC[C@]23CCN1CCCF |  | 0.18 | 10 | 2 | 0.083 |  |
| Oc1ccc2c(c1)C[C@@H]1[C@@H]3CCCC[C@]23CCN1CCC(O)c1cccs1 (some centres undefined) | 25 | 4.1 | 4 | 0.2 |  |  |
| O=C(CCN1CC[C@]23CCCC[C@H]2[C@H]1Cc1cc(O)ccc13)c1ccco1 | 7.9 | 0.28 | 5 | 0.035 |  |  |
| CCOCCN1CC[C@]23CCCC[C@H]2[C@H]1Cc1cc(O)ccc13 |  | 0.26 | 16 | 0.8 | 0.33 |  |
| Oc1ccc2c(c1)[C@@]13CCCC[C@H]1[C@@H](C2)N(CC1CCC1)CC3 [BUTORPHAN] |  |  | 18 | 2 | 0.07 | 1.3 |
| COCCN1CC[C@]23CCCC[C@H]2[C@H]1Cc1cc(O)ccc13 | 0.094 | 0.11 | 6 | 1 |  |  |
| C#CCN1CC[C@]23CCCC[C@H]2[C@H]1Cc1ccc(O)cc13 | 0.003 | 0.0032 | 210 | 1 |  |  |
| Oc1ccc2c(c1)[C@@]13CCCC[C@H]1[C@@H](C2)N(CC1CC1)CC3 [CYCLORPHAN] |  |  |  |  |  | 0.22 |
| Oc1ccc2c(c1)C[C@@H]1[C@@H]3CCCC[C@]23CCN1CCC(O)c1ccco1 (some centres undefined) | 12 | 4.2 | 2 | 0.35 |  |  |
| Oc1ccc2c(c1)C[C@@H]1[C@@H]3CCCC[C@]23CCN1CCC(O)c1ccccc1 (some centres undefined) | 57 | 21 | 2 | 0.4 |  |  |
| Oc1ccc2c(c1)C[C@@H]1[C@@H]3CCCC[C@]23CCN1C/C=C/I | 0.037 | 0.0048 | 730 | 0.13 |  |  |
| CN1CC[C@]23CCCC[C@H]2[C@H]1Cc1ccc(O)cc13 [LEVORPHANOL] |  |  | 2 | 0.09 |  | 4.2 |
